The structures appear in SMILES notation.

What all share (type): functional
The test system of test [1] is Rattus norvegicus. Description: Hypolipidemic activity in 14 days high cholesterol diet fed Wistar albino rat hyperlipidemic model assessed as increase in serum high density lipoprotein cholesterol level at 20 mg/kg, po administered on day 8 to 14. The gist of the method: (§1)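 Male Wistar rats (160–180 g), acclimatized one week, fed chow with 2% cholesterol and 1% cholic acid for 14 days. Oral dosing was 20 mg/kg in 0.5% CMC on days 8–14, with six rats per group. On day 14, after a 12 h fast, tail blood was drawn under ether. Serum was analysed by kit spectrophotometry. Results are % change versus vehicle-treated hyperlipidemic controls.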

The test system of test [2] is Rattus norvegicus. Description: Hypolipidemic activity in 14 days high cholesterol diet fed Wistar albino rat hyperlipidemic model assessed as decrease in serum triglyceride level at 20 mg/kg, po administered on day 8 to 14. Also on record: scale not given: the % may be the effect or the level left. Summed up: as §1
Test [3] deals with Rattus norvegicus. Description: Hypolipidemic activity in 14 days high cholesterol diet fed Wistar albino rat hyperlipidemic model assessed as decrease in serum total cholesterol level at 20 mg/kg, po administered on day 8 to 14. On the set-up: scale not given: the % may be the effect or the level left. Summed up:
as §1

Test [4] has as its system Rattus norvegicus. Description: Hypolipidemic activity in 14 days high cholesterol diet fed Wistar albino rat hyperlipidemic model assessed as decrease in serum low density lipoprotein cholesterol level at 20 mg/kg, po administered on day 8 to 14. Also on record: scale not given: the % may be the effect or the level left. The gist of the method: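 HCD model in male Wistar rats (160–180 g) on chow plus 2% cholesterol and 1% cholic acid for 14 days. Oral dosing was 20 mg/kg in 0.5% carboxymethylcellulose from day 8 to 14, with groups of six. Rats were fasted 12 h on day 14, and tail blood was taken under mild ether anesthesia. Serum was separated by centrifugation at 3000 rpm for 10 min for lipoprotein cholesterol measurement.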

For test [5], the system named is Rattus norvegicus. Description: Ratio of serum LDL cholesterol to serum HDL cholesterol in 14 days high cholesterol diet fed Wistar albino rat at 20 mg/kg, po administered on day 8 to 14.
The species named for test [6] is Homo sapiens. Description: Reduction of plasma triglyceride level in human. On the set-up: scale not given: the % may be the effect or the level left.
The species named for test [7] is Homo sapiens. Description: Increase of plasma HDL cholesterol level in human.

Consider `Cc1cccc(OC(C)(C)C(=O)N/N=C/c2ccccc2Cl)c1`, for which the Activity in the test on Rattus norvegicus [1] was 14.6%; with Rattus norvegicus [2] it was -1.32%; in the test on Rattus norvegicus [3] it was 0%; in the test with Rattus norvegicus [4], 2.6%. Also, in the test on Rattus norvegicus [5], the Ratio worked out at 6.
The like results for `C=CCNC(=S)NNC(=O)C(C)(C)Oc1cccc(C)c1` were, in that order, 6.78%, -1.61%, -1.77%, -1% and 6.02.
For `Cc1cccc(OC(C)(C)C(=O)N/N=C/c2ccccc2)c1`, the Activity in the test with Rattus norvegicus [1] came out at 18.47%; with Rattus norvegicus [2], 2.54%; with Rattus norvegicus [3], 4.12%; with Rattus norvegicus [4], 8.02%. In the test with Rattus norvegicus [5], the Ratio is given as 4.94.
For the molecule `Cc1ccc(C)c(OCCCC(C)(C)C(=O)O)c1` [GEMFIBROZIL], the Activity stood at 25.18% in the test on Rattus norvegicus [1], 22.23% in the test on Rattus norvegicus [2], 4.68% with Rattus norvegicus [3] and 5.35% with Rattus norvegicus [4]. For the same molecule, in the test on Rattus norvegicus [5], the Ratio is 4.81.
As for `CCOC(=O)C(C)(C)Oc1ccc(Cl)cc1` [CLOFIBRATE], the Activity in the test filed under Homo sapiens [6] came out at 30%; in the test listed under Homo sapiens [7], 5%.
`COc1ccc(NC(=O)C(C)(C)Oc2cccc(C)c2)cc1`: the Activity with Rattus norvegicus [1] was 15.28%; with Rattus norvegicus [2] it was 25.79%; in the test on Rattus norvegicus [3], 23.24%; in the test with Rattus norvegicus [4] it was 28.67%. Also, in the test with Rattus norvegicus [5], the Ratio came to 3.93.
In the same order, the values of `Cc1cccc(OC(C)(C)C(=O)NCCc2ccccc2)c1` are 22.45%, 1.2%, 12.95%, 21.21% and 4.09.
Take `CC(C)(Oc1ccc(CCNC(=O)c2ccc(Cl)cc2)cc1)C(=O)O` [BEZAFIBRATE]: the values for the Activity in the test listed under Homo sapiens [6] and in the test listed under Homo sapiens [7] were 30% and 5%, respectively.
For the molecule `Cc1cccc(OC(C)(C)C(=O)O)c1`, the Activity turned out to be 10.68% in the test on Rattus norvegicus [1], 17.98% in the test on Rattus norvegicus [2], 15.89% in the test on Rattus norvegicus [3] and 19.56% with Rattus norvegicus [4]. In addition, in the test with Rattus norvegicus [5], the Ratio was determined as 4.62.
In the case of `Cc1cccc(OC(C)(C)C(=O)N/N=C/c2ccc([N+](=O)[O-])cc2)c1`, the Activity was 9.12% in the test with Rattus norvegicus [1], -0.84% in the test with Rattus norvegicus [2], 0.29% in the test on Rattus norvegicus [3] and 2.3% with Rattus norvegicus [4]. In addition, the Ratio with Rattus norvegicus [5] amounted to 5.71.
In the same order, the values of `CCNC(=S)NNC(=O)C(C)(C)Oc1cccc(C)c1` are 5.85%, 5.44%, -0.59%, -1.16% and 6.08.
Take `COc1ccc(/C=N/NC(=O)C(C)(C)Oc2cccc(C)c2)cc1`: the Activity in the test on Rattus norvegicus [1] was 15.8%; with Rattus norvegicus [2], 9.03%; in the test on Rattus norvegicus [4], -9.39%. For the same molecule, the Ratio in the test with Rattus norvegicus [5] turned out to be 5.41.
Regarding `CC(C)OC(=O)C(C)(C)Oc1ccc(C(=O)c2ccc(Cl)cc2)cc1` [FENOFIBRATE], the figures for the Activity in the test listed under Homo sapiens [6] and in the test filed under Homo sapiens [7] were 30% and 5%, respectively.
As to `CCOC(=O)c1ccc(NC(=O)C(C)(C)Oc2cccc(C)c2)cc1`, the Activity in the test with Rattus norvegicus [1] is on record as 15.04%; with Rattus norvegicus [2], 0.43%; in the test on Rattus norvegicus [3], 2.65%; in the test with Rattus norvegicus [4] it was 5.94%. Also, in the test with Rattus norvegicus [5], the Ratio is 5.2.
